ChEMBL document CHEMBL1145405, “Synthesis, biochemical, and cellular evaluation of farnesyl monophosphate prodrugs as farnesyltransferase inhibitors” (J Med Chem, 2007)
Each block holds one compound with its values, some of them ahead of it. Calls of active or inactive are those of the source. The rule behind the calls is not given here.

What was measured:
[1] = tested on: STS-26T; assay: Growth inhibition of human STS-26T cells at 1 to 5 uM after 24 hrs; format: functional, cell-based
Outline: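 STS-26T cultures were plated in medium with 5% FBS and dosed about 24 h later at 1, 3 or 5 µM, alone or with 1 µM lovastatin, against a DMSO vehicle. Cells were harvested at various times by trypsinization and counted with a hemocytometer; viability was judged by trypan blue exclusion. Values are means ± SD of three culture dishes.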

[2] = Apoptosis in human STS-26T cells at 1 uM after 24 hrs; format: functional
[3] = Cell cycle arrest in human STS-26T cells assessed as accumulation in G2/M phase at 1 uM after 24 hrs; format: functional, cell-based
Outline: (§1)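 STS-26T cells were grown in RPMI-1640 with 5% FBS and penicillin/streptomycin at 37 °C under 5% CO2. About 24 h after plating, cells were treated with 1 µM compound, alone or with 1 µM lovastatin, against a DMSO control. After 24 h, DNA content was read by flow cytometry (at least 10^4 events). G1, S and G2/M percentages of the nonapoptotic population came from histogram fitting.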

[4] = Cell cycle arrest in human STS-26T cells assessed as accumulation in S phase at 1 uM after 24 hrs; format: functional, cell-based; outline: as §1
[5] = Cell cycle arrest in human STS-26T cells assessed as accumulation in G1 phase at 1 uM after 24 hrs; format: functional, cell-based; outline: as §1
[6] = target: Protein farnesyltransferase (Rattus norvegicus); assay: Inhibition of farnesyltransferase assessed as farnesylation of Dansyl-GCVLS peptide

Structure (SMILES): CC(C)=CCC/C(C)=C/CC/C(=C/COP(=O)(OCc1ccc([N+](=O)[O-])o1)N(C)CCCCCl)C(C)(C)C (centres undefined)
- Activity [1]: inactive

Structure (SMILES): CC[C@H](C)C(=O)O[C@H]1C[C@@H](C)C=C2C=C[C@H](C)[C@H](CC[C@@H]3C[C@@H](O)CC(=O)O3)[C@H]21 [LOVASTATIN]
- Activity [2]: 0.3%
- Activity [3]: 10%
- Activity [4]: 37%
- Activity [5]: 53%

- IC50 [6]: 13 nM
Structure (SMILES): C=CC/C(=C\COP(=O)(O)O)CC/C=C(\C)CCC=C(C)C

Structure (SMILES): C=CC/C(=C\COP(=O)(OCc1ccc([N+](=O)[O-])o1)N(C)CCCCCl)CC/C=C(\C)CCC=C(C)C (centres undefined)
- Activity [2]: 0.5%
- Activity [3]: 12%
- Activity [4]: 40%
- Activity [5]: 48%
- Activity [1]: inactive

- IC50 [6]: 16 nM
Structure (SMILES): CC(C)=CCC/C(C)=C/CC/C(=C/COP(=O)(O)O)C(C)(C)C

Structure (SMILES): CC(C)=CCC/C(C)=C/CC/C(=C/COP(=O)(OCc1ccc([N+](=O)[O-])o1)N(C)CCCCCl)CC=C(C)C (centres undefined)
- Activity [1]: inactive

- IC50 [6]: 5000 nM
Structure (SMILES): CC(C)=CCC/C(C)=C/CC/C(=C/COP(=O)(O)O)CC=C(C)C
